Experimental data as given in ChEMBL document CHEMBL3745692, “Novel iodoacetamido benzoheterocyclic derivatives with potent antileukemic activity are inhibitors of STAT5 phosphorylation” (Eur J Med Chem, 2016).

Columns and labels:
[1] = target: T1, Signal transducer and activator of transcription 5A (Homo sapiens) (UniProt P42229); experiment: Inhibition of STAT5 phosphorylation in human K562 cells at 0.5 uM after 24 hrs by flow cytometry (reference value: 315.56); format: cell-based
T1 sequence (whole entry): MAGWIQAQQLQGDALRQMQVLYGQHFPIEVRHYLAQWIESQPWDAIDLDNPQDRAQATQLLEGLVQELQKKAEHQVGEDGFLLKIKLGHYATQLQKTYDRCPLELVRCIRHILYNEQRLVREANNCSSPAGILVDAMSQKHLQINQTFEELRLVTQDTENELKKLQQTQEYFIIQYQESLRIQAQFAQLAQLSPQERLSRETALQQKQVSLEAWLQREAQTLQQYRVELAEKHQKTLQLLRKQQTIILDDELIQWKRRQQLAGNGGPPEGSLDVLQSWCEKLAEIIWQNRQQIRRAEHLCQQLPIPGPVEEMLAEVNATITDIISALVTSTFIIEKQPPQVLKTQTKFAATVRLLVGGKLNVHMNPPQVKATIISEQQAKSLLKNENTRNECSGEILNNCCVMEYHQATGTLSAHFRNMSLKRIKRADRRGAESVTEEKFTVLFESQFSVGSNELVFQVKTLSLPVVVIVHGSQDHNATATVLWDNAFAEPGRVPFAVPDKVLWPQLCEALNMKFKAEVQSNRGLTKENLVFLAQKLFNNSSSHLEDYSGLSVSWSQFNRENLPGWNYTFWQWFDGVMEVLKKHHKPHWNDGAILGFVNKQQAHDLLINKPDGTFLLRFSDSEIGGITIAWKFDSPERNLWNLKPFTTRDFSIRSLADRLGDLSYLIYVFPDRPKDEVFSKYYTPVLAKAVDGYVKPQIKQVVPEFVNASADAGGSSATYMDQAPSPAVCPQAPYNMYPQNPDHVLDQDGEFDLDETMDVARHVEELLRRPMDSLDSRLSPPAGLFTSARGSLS
How it was run: (§1)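 After 24 h exposure, about 1×10^6 K562 cells were PBS-washed and fixed/permeabilised for 20 min at 4 °C. They were then stained for 30 min at 4 °C with PE-conjugated anti-pSTAT5 monoclonal antibody, with an isotype antibody as control. Median fluorescence was read by flow cytometry and compared with untreated cells stained for pSTAT5.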

K562 [2] = experiment: Potency index, ratio IC50 of imatinib mesilate to IC50 of compound for antiprolifertive activity against human K562; format: functional
How it was run: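 K562 cells grown in RPMI 1640 with 10% FCS at 37 °C, 5% CO2. 2×10^5 cells/mL exposed to a range of concentrations for 48 h. Viable cells counted by trypan blue exclusion, as % of control.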

[3] = target: T1, Signal transducer and activator of transcription 5A (Homo sapiens); experiment: Inhibition of STAT5 phosphorylation in human K562 cells at 0.5 uM after 24 hrs by flow cytometry relative to control; format: cell-based; how it was run: as §1
K562 [4] = experiment: Cell cycle arrest in human K562 cells assessed as accumulation at S-phase at 0.5 uM for 24 hrs by propidium iodide staining based flow cytometry (reference value: 47.84%); format: functional
How it was run: (§2)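 K562 cells in RPMI 1640 with 10% FCS, penicillin/streptomycin and L-glutamine, 5% CO2, 37 °C; exposed 24 h. Cells washed in ice-cold PBS, resuspended at 1×10^6/mL in hypotonic solution of propidium iodide 50 µg/mL in 0.1% sodium citrate plus 0.03% nonidet P-40 for 30 min. DNA content read as single-parameter flow cytometry histograms; phase distribution modelled.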

K562 [5] = experiment: Cell cycle arrest in human K562 cells assessed as accumulation at G1 phase at 0.5 uM for 24 hrs by propidium iodide staining based flow cytometry (reference value: 39.27%); format: functional; how it was run: as §2
K562 [6] = experiment: Antiproliferative activity against human K562 cells after 48 hrs by trypan blue dye exclusion assay; format: functional, cell-based; conditions: K562, 48 h
K562 [7] = experiment: Potency index, ratio AC50 of imatinib mesilate to AC50 of compound for induction of apoptosis in human K562; format: functional
How it was run: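 K562 cells in RPMI 1640 with 10% FCS, treated 48 h over a concentration range. Apoptosis scored morphologically after acridine orange/ethidium bromide staining (≥300 cells counted, chromatin condensation, apoptotic bodies) and by annexin V-FITC/propidium iodide flow cytometry. AC50 is the concentration giving 50% apoptotic cells, mean ± SE of 2–3 experiments.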

K562 [8] = experiment: Induction of apoptosis in human K562 cells after 48 hrs by annexinV and propidium iodide staining based flow cytometry; format: functional, cell-based; conditions: K562, 48 h
How it was run: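 After 48 h drug exposure, 1×10^6 cells were washed in PBS and spun at 200×g for 5 min. They were stained with FITC-annexin V plus propidium iodide for 15 min at 20 °C and annexin V-positive cells counted by flow cytometry. Apoptosis was also scored morphologically with acridine orange/ethidium bromide, counting at least 300 cells. AC50 is the concentration inducing apoptosis in 50% of cells; mean ± SE from two to three experiments.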

K562 [9] = experiment: Cell cycle arrest in human K562 cells assessed as accumulation at G2M-phase at 0.5 uM for 24 hrs by propidium iodide staining based flow cytometry (reference value: 12.89%); format: functional; how it was run: as §2

COc1cc2oc(C(=O)c3cc(OC)c(OC)c(OC)c3)c(C)c2cc1NC(=O)CI
Flu intensity [1]: 176 | Ratio IC50 (K562 [2]): 3.1 | inhibition [3]: 44% | Activity (K562 [4]): 35.47% | Activity (K562 [5]): 35.78% | IC50 (K562 [6]): 70 nM | Ratio IC50 (K562 [7]): 2.7 | AC50 (K562 [8]): 250 nM | Activity (K562 [9]): 28.76%
